In ChEMBL document CHEMBL1649392, “Synthesis of substituted 3-amino-N-phenyl-1H-indazole-1-carboxamides endowed with antiproliferative activity” (Eur J Med Chem, 2011):

Tests used:
Format in all cases: functional
[1] = system: HOP-62; assay: Antiproliferative activity against human HOP62 cells after 48 hrs by sulforhodamine B assay; conditions: HOP-62, 48 h
How it was run: (§1)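 NCI 60-cell-line panel covering nine cancer types (leukemia, non-small cell lung, colon, CNS, melanoma, ovarian, renal, prostate, breast). Compounds were first tested at a single dose, then in a five-dose screen (series starting 0.01, 0.1 …) if they met NCI threshold criteria. Reported per line: GI50 (molar concentration inhibiting 50% net growth), TGI (total growth inhibition) and LC50 (50% net cell death).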

[2] = system: KM12; assay: Antiproliferative activity against human KM12 cells after 48 hrs by sulforhodamine B assay; conditions: KM12, 48 h; for CC50: read-out: LC50 (the source's name); how it was run: as §1
[3] = system: MDA-MB-435; assay: Antiproliferative activity against human MDA-MB-435 cells after 48 hrs by sulforhodamine B assay; conditions: MDA-MB-435, 48 h; how it was run: as §1
[4] = system: SNB-75; assay: Antiproliferative activity against human SNB75 cells after 48 hrs by sulforhodamine B assay; conditions: SNB-75, 48 h; how it was run: as §1
[5] = system: UACC-62; assay: Antiproliferative activity against human UACC62 cells after 48 hrs by sulforhodamine B assay; conditions: UACC-62, 48 h; for CC50: read-out: LC50 (the source's name)
How it was run: (§2)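 NCI 60-cell-line panel screen: single dose 10 µM first, then 5-dose testing (0.01, 0.1, … molar series). For each line, GI50 is the molar concentration giving 50% inhibition of net cell growth, TGI gives total inhibition of net growth, and LC50 gives 50% net cell death. Method follows the NCI DTP protocol.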

[6] = system: OVCAR-4; assay: Antiproliferative activity against human OVCAR4 cells after 48 hrs by sulforhodamine B assay; conditions: OVCAR-4, 48 h; for CC50: read-out: LC50 (the source's name); how it was run: as §1
[7] = system: SNB-19; assay: Antiproliferative activity against human SNB19 cells after 48 hrs by sulforhodamine B assay; conditions: SNB-19, 48 h; for CC50: read-out: LC50 (the source's name); how it was run: as §1
[8] = system: NCI-H460; assay: Antiproliferative activity against human NCI-H460 cells after 48 hrs by sulforhodamine B assay; conditions: NCI-H460, 48 h; how it was run: as §1
[9] = system: MCF7; assay: Antiproliferative activity against human MCF7 cells after 48 hrs by sulforhodamine B assay; conditions: MCF7, 48 h; how it was run: as §1
[10] = system: HT-29; assay: Antiproliferative activity against human HT-29 cells after 48 hrs by sulforhodamine B assay; conditions: HT-29, 48 h; how it was run: as §1
[11] = system: HCT-116; assay: Antiproliferative activity against human HCT116 cells after 48 hrs by sulforhodamine B assay; conditions: HCT-116, 48 h; how it was run: as §1
[12] = system: CCRF-CEM; assay: Antiproliferative activity against human CCRF-CEM cells after 48 hrs by sulforhodamine B assay; how it was run: as §1
[13] = system: A498; assay: Antiproliferative activity against human A498 cells after 48 hrs by sulforhodamine B assay; conditions: A498, 48 h; for CC50: read-out: LC50 (the source's name); how it was run: as §1
[14] = system: NCI/ADR-RES; assay: Antiproliferative activity against human NCI/ADR-RES cells after 48 hrs by sulforhodamine B assay; how it was run: as §1
[15] = system: IGROV-1; assay: Antiproliferative activity against human IGROV1 cells after 48 hrs by sulforhodamine B assay; conditions: IGROV-1, 48 h; for CC50: read-out: LC50 (the source's name); how it was run: as §1
[16] = system: SK-MEL-5; assay: Antiproliferative activity against human SK-MEL-5 cells after 48 hrs by sulforhodamine B assay; conditions: SK-MEL-5, 48 h; how it was run: as §1
[17] = system: NCI-H23; assay: Antiproliferative activity against human NCI-H23 cells after 48 hrs by sulforhodamine B assay; conditions: NCI-H23, 48 h; for CC50: read-out: LC50 (the source's name); how it was run: as §1
[18] = system: NCI-H322M; assay: Antiproliferative activity against human NCI-H322M cells after 48 hrs by sulforhodamine B assay; conditions: for CC50: read-out: LC50 (the source's name); how it was run: as §1
[19] = system: HL-60(TB); assay: Antiproliferative activity against human HL-60(TB) cells after 48 hrs by sulforhodamine B assay; conditions: HL-60, 48 h
How it was run: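 Tested by the National Cancer Institute in its full tumour cell panel covering nine cancer types, including leukemia. Compounds were first screened at a single dose. Those passing the preset inhibition threshold then went to a 5-dose screen. GI50 is the molar concentration giving 50% inhibition of net cell growth; TGI and LC50 were also derived.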

[20] = system: SW-620; assay: Antiproliferative activity against human SW620 cells after 48 hrs by sulforhodamine B assay; conditions: SW-620, 48 h; for CC50: read-out: LC50 (the source's name); how it was run: as §2
[21] = system: LOX IMVI; assay: Antiproliferative activity against human LOXIMVI cells after 48 hrs by sulforhodamine B assay; how it was run: as §1
[22] = system: NCI-H522; assay: Antiproliferative activity against human NCI-H522 cells after 48 hrs by sulforhodamine B assay; conditions: NCI-H522, 48 h; how it was run: as §1
[23] = system: SK-MEL-28; assay: Antiproliferative activity against human SK-MEL-28 cells after 48 hrs by sulforhodamine B assay; conditions: SK-MEL-28, 48 h; for CC50: read-out: LC50 (the source's name); how it was run: as §1
[24] = system: OVCAR-3; assay: Antiproliferative activity against human OVCAR3 cells after 48 hrs by sulforhodamine B assay; conditions: OVCAR-3, 48 h; for CC50: read-out: LC50 (the source's name); how it was run: as §1
[25] = system: SF-295; assay: Antiproliferative activity against human SF295 cells after 48 hrs by sulforhodamine B assay; conditions: SF-295, 48 h; how it was run: as §1
[26] = system: OVCAR-8; assay: Antiproliferative activity against human OVCAR8 cells after 48 hrs by sulforhodamine B assay; conditions: OVCAR-8, 48 h; for CC50: read-out: LC50 (the source's name); how it was run: as §1
[27] = read-out: LC50 (the source's name)

Nc1ccc2c(c1)c(N)nn2C(=O)Nc1ccc(Cc2ccccc2)cc1
GI50 [1]: 11.2 µM
LC50 (concentration causing 50% net cell death) [1]: 65.3 µM
TGI [1]: 27 µM
GI50 [2]: 3.34 µM
TGI [2]: 15.1 µM
CC50 [2]: 41.3 µM
GI50 [3]: 7.36 µM
TGI [3]: 23.8 µM
CC50 [3, 27]: 65.5 µM
GI50 [4]: 17.4 µM
LC50 (concentration causing 50% net cell death) [4]: 57.1 µM
TGI [4]: 31.5 µM
GI50 [5]: 2.9 µM
TGI [5]: 12.6 µM
CC50 [5]: 39.3 µM
GI50 [6]: 8.29 µM
TGI [6]: 24.1 µM
CC50 [6]: 63.2 µM
GI50 [7]: 13.9 µM
TGI [7]: 27.3 µM
CC50 [7]: 53.6 µM
GI50 [8]: 4.64 µM
TGI [8]: 23.8 µM
CC50 [8, 27]: > 100 µM
GI50 [9]: 6.92 µM
TGI [9]: 26.5 µM
CC50 [9, 27]: 85.4 µM
GI50 [10]: 4.51 µM
LC50 (concentration giving 50% net cell death) [10]: 46 µM
TGI [10]: 17.2 µM
GI50 [11]: 6.79 µM
LC50 (concentration causing 50% net cell death) [11]: 50 µM
TGI [11]: 20.8 µM
GI50 [12]: 2.07 µM
LC50 (concentration causing 50% net cell death) [12]: > 100 µM
TGI [12]: 18.8 µM
GI50 [13]: 14.4 µM
TGI [13]: 28.4 µM
CC50 [13]: 56.1 µM
GI50 [14]: 17.4 µM
TGI [14]: 75.1 µM
CC50 [14, 27]: > 100 µM
GI50 [15]: 16.4 µM
TGI [15]: 54.1 µM
CC50 [15]: > 100 µM
GI50 [16]: 6.52 µM
TGI [16]: 19.8 µM
CC50 [16, 27]: 46.4 µM
GI50 [17]: 16.9 µM
TGI [17]: 39.5 µM
CC50 [17]: 92.4 µM
GI50 [18]: 13 µM
TGI [18]: 27.5 µM
CC50 [18]: 58.3 µM
GI50 [19]: 3.46 µM
TGI [19]: 17.2 µM
CC50 [19, 27]: 72.2 µM
GI50 [20]: 4.48 µM
TGI [20]: 18.7 µM
CC50 [20]: 58.5 µM
GI50 [21]: 3.38 µM
LC50 (concentration causing 50% net cell death) [21]: 46.7 µM
TGI [21]: 16 µM
GI50 [22]: 14.7 µM
LC50 (concentration causing 50% net cell death) [22]: > 100 µM
TGI [22]: 39.6 µM
GI50 [23]: 13.7 µM
TGI [23]: 27.8 µM
CC50 [23]: 56.2 µM
GI50 [24]: 12.1 µM
TGI [24]: 28.3 µM
CC50 [24]: 66.7 µM
GI50 [25]: 3.96 µM
LC50 [25]: 45.4 µM
TGI [25]: 15.1 µM
GI50 [26]: 20.2 µM
TGI [26]: > 100 µM
CC50 [26]: > 100 µM

Nc1nn(C(=O)Nc2ccc(Cc3ccccc3)cc2)c2ccccc12
LC50 (concentration causing 50% net cell death) [1]: > 100 µM
TGI [1]: 46.5 µM
TGI [2]: > 100 µM
CC50 [2]: > 100 µM
GI50 [4]: 17 µM
LC50 (concentration causing 50% net cell death) [4]: > 100 µM
TGI [4]: 47.4 µM
TGI [5]: > 100 µM
CC50 [5]: > 100 µM
TGI [6]: 40.4 µM
CC50 [6]: > 100 µM
TGI [7]: > 100 µM
CC50 [7]: > 100 µM
TGI [8]: 13 µM
LC50 (concentration causing 50% net cell death) [11]: > 100 µM
TGI [11]: > 100 µM
TGI [13]: 31.5 µM
CC50 [13]: 59.6 µM
TGI [15]: 48.8 µM
CC50 [15]: > 100 µM
TGI [17]: 83.5 µM
CC50 [17]: > 100 µM
TGI [18]: > 100 µM
CC50 [18]: > 100 µM
TGI [20]: 41.5 µM
CC50 [20]: > 100 µM
GI50 [22]: 2.9 µM
LC50 (concentration causing 50% net cell death) [22]: > 100 µM
TGI [22]: > 100 µM
TGI [23]: > 100 µM
CC50 [23]: > 100 µM
TGI [24]: 63.1 µM
CC50 [24]: > 100 µM
GI50 [25]: 0.53 µM
LC50 [25]: > 100 µM
TGI [25]: > 100 µM
TGI [26]: 63.9 µM
CC50 [26]: > 100 µM
